System: U2OS
Test: Multiplex assay against U2OS
Format: toxicity, cell-based
Conditions: human
Method in brief: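 Live cells carried four stains from seeding: Hoechst33342, BioTracker Green Microtubule Cytoskeleton Dye, MitoTracker Red and Annexin V Alexa Fluor 680. They were imaged on a CQ1 microscope at 37°C and 5% CO2 after compound addition. Using CellPathfinder machine-learning gating, cells were split into Hoechst high-intensity objects or normal cells, normal cells into healthy, pyknosed or fragmented nuclei, and pyknosed cells into mitotic or apoptotic; tubulin, mitochondrial-mass and membrane-permeability phenotypes are per cents of healthy-nucleus cells.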

[1] = 12 h, 1 µM, compound concentration 1 uM, replicate 1
[2] = 12 h, 1 µM, compound concentration 1 uM, replicate 2
[3] = 12 h, 10 µM, compound concentration 10 uM, replicate 1
[4] = 12 h, 10 µM, compound concentration 10 uM, replicate 2
[5] = 24 h, 1 µM, compound concentration 1 uM, replicate 1
[6] = 24 h, 1 µM, compound concentration 1 uM, replicate 2
[7] = 24 h, 10 µM, compound concentration 10 uM, replicate 1
[8] = 24 h, 10 µM, compound concentration 10 uM, replicate 2
[9] = 48 h, 1 µM, compound concentration 1 uM, replicate 1
[10] = 48 h, 1 µM, compound concentration 1 uM, replicate 2
[11] = 48 h, 10 µM, compound concentration 10 uM, replicate 1
[12] = 48 h, 10 µM, compound concentration 10 uM, replicate 2

O=C(Nc1ccc(Cl)cc1)Nc1cccc(-c2cccc(N3CCCC3)n2)c1
Population Apoptotic (%) [1]: 44%
Population Fragmented Nuclei (%) [1]: 11%
Population Healthy Nuclei (%) [1]: 79%
Population Hoechst High Intensity Objects (%) [1]: 10%
Population Membrane Permeable-Phenotype (%) [1]: 7%
Population Mitochondria Different-Phenotype (%) [1]: 7%
Population Mitotic Cells (%) [1]: 55%
Population Normal (%) [1]: 89%
Population Pyknosed Nuclei (%) [1]: 9%
Population Tubulin-Different-Phenotype (%) [1]: 7%
Total Cell Count [1]: 158
Population Apoptotic (%) [2]: 25%
Population Fragmented Nuclei (%) [2]: 17%
Population Healthy Nuclei (%) [2]: 76%
Population Hoechst High Intensity Objects (%) [2]: 7%
Population Membrane Permeable-Phenotype (%) [2]: 10%
Population Mitochondria Different-Phenotype (%) [2]: 8%
Population Mitotic Cells (%) [2]: 75%
Population Normal (%) [2]: 92%
Population Pyknosed Nuclei (%) [2]: 6%
Population Tubulin-Different-Phenotype (%) [2]: 12%
Total Cell Count [2]: 83
Population Apoptotic (%) [3]: 58%
Population Fragmented Nuclei (%) [3]: 10%
Population Healthy Nuclei (%) [3]: 65%
Population Hoechst High Intensity Objects (%) [3]: 10%
Population Membrane Permeable-Phenotype (%) [3]: 80%
Population Mitochondria Different-Phenotype (%) [3]: 12%
Population Mitotic Cells (%) [3]: 41%
Population Normal (%) [3]: 89%
Population Pyknosed Nuclei (%) [3]: 24%
Population Tubulin-Different-Phenotype (%) [3]: 82%
Total Cell Count [3]: 109
Population Apoptotic (%) [4]: 72%
Population Fragmented Nuclei (%) [4]: 3%
Population Healthy Nuclei (%) [4]: 78%
Population Hoechst High Intensity Objects (%) [4]: 7%
Population Membrane Permeable-Phenotype (%) [4]: 69%
Population Mitochondria Different-Phenotype (%) [4]: 7%
Population Mitotic Cells (%) [4]: 27%
Population Normal (%) [4]: 92%
Population Pyknosed Nuclei (%) [4]: 17%
Population Tubulin-Different-Phenotype (%) [4]: 74%
Total Cell Count [4]: 69
Population Apoptotic (%) [5]: 41%
Population Fragmented Nuclei (%) [5]: 6%
Population Healthy Nuclei (%) [5]: 83%
Population Membrane Permeable-Phenotype (%) [5]: 5%
Population Mitotic Cells (%) [5]: 58%
Population Pyknosed Nuclei (%) [5]: 9%
Population Tubulin-Different-Phenotype (%) [5]: 3%
Population Apoptotic (%) [6]: 20%
Population Fragmented Nuclei (%) [6]: 18%
Population Healthy Nuclei (%) [6]: 75%
Population Hoechst High Intensity Objects (%) [6]: 6%
Population Membrane Permeable-Phenotype (%) [6]: 7%
Population Mitochondria Different-Phenotype (%) [6]: 3%
Population Mitotic Cells (%) [6]: 80%
Population Normal (%) [6]: 93%
Population Pyknosed Nuclei (%) [6]: 6%
Population Tubulin-Different-Phenotype (%) [6]: 12%
Total Cell Count [6]: 94
Population Apoptotic (%) [7]: 83%
Population Fragmented Nuclei (%) [7]: 17%
Population Healthy Nuclei (%) [7]: 54%
Population Hoechst High Intensity Objects (%) [7]: 21%
Population Membrane Permeable-Phenotype (%) [7]: 53%
Population Mitochondria Different-Phenotype (%) [7]: 13%
Population Mitotic Cells (%) [7]: 16%
Population Normal (%) [7]: 78%
Population Pyknosed Nuclei (%) [7]: 28%
Population Tubulin-Different-Phenotype (%) [7]: 61%
Total Cell Count [7]: 131
Population Apoptotic (%) [8]: 72%
Population Fragmented Nuclei (%) [8]: 13%
Population Hoechst High Intensity Objects (%) [8]: 25%
Population Membrane Permeable-Phenotype (%) [8]: 46%
Population Mitochondria Different-Phenotype (%) [8]: 15%
Population Mitotic Cells (%) [8]: 27%
Population Normal (%) [8]: 74%
Population Pyknosed Nuclei (%) [8]: 31%
Population Tubulin-Different-Phenotype (%) [8]: 46%
Total Cell Count [8]: 81
Population Apoptotic (%) [9]: 30%
Population Fragmented Nuclei (%) [9]: 4%
Population Healthy Nuclei (%) [9]: 88%
Population Hoechst High Intensity Objects (%) [9]: 6%
Population Membrane Permeable-Phenotype (%) [9]: 1%
Population Mitochondria Different-Phenotype (%) [9]: 5%
Population Mitotic Cells (%) [9]: 69%
Population Normal (%) [9]: 93%
Population Pyknosed Nuclei (%) [9]: 6%
Population Tubulin-Different-Phenotype (%) [9]: 2%
Total Cell Count [9]: 245
Population Apoptotic (%) [10]: 50%
Population Fragmented Nuclei (%) [10]: 8%
Population Healthy Nuclei (%) [10]: 83%
Population Hoechst High Intensity Objects (%) [10]: 5%
Population Membrane Permeable-Phenotype (%) [10]: 4%
Population Mitochondria Different-Phenotype (%) [10]: 9%
Population Mitotic Cells (%) [10]: 50%
Population Normal (%) [10]: 94%
Population Pyknosed Nuclei (%) [10]: 7%
Population Tubulin-Different-Phenotype (%) [10]: 12%
Total Cell Count [10]: 110
Population Apoptotic (%) [11]: 91%
Population Fragmented Nuclei (%) [11]: 21%
Population Healthy Nuclei (%) [11]: 33%
Population Hoechst High Intensity Objects (%) [11]: 31%
Population Membrane Permeable-Phenotype (%) [11]: 31%
Population Mitochondria Different-Phenotype (%) [11]: 29%
Population Mitotic Cells (%) [11]: 8%
Population Normal (%) [11]: 68%
Population Pyknosed Nuclei (%) [11]: 44%
Population Tubulin-Different-Phenotype (%) [11]: 33%
Total Cell Count [11]: 221
Population Apoptotic (%) [12]: 87%
Population Fragmented Nuclei (%) [12]: 19%
Population Healthy Nuclei (%) [12]: 26%
Population Hoechst High Intensity Objects (%) [12]: 39%
Population Membrane Permeable-Phenotype (%) [12]: 40%
Population Mitochondria Different-Phenotype (%) [12]: 25%
Population Mitotic Cells (%) [12]: 12%
Population Normal (%) [12]: 60%
Population Pyknosed Nuclei (%) [12]: 53%
Population Tubulin-Different-Phenotype (%) [12]: 48%
Total Cell Count [12]: 108
